Data published in ChEMBL document CHEMBL2016480, “Structure-based ligand design of novel bacterial RNA polymerase inhibitors” (ACS Med Chem Lett, 2011).
≈ marks a conversion by molar mass, not a printed value.

How the values were obtained:
[1] = Inhibition of Escherichia coli DNA dependent RNA polymerase after 2 hrs by SYBR Green-based spectrophotometric analysis
Summary of the method: (§1)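 In vitro transcription assay with E. coli RNA polymerase on a Kool NC-45 RNAP template. Activity was reported as IC50 or as percentage inhibition at 100 μM compound.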

[2] = Inhibition of malate dehydrogenase at 100 uM
Summary of the method: (§2)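 Counter-screens for promiscuous inhibition using malate dehydrogenase and chymotrypsin enzyme assays. Activity was reported as percentage inhibition at 100 μM compound.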

[3] = system: Saccharomyces cerevisiae; assay: Inhibition of yeast RNA polymerase 2 at 100 uM
Summary of the method: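 Selectivity assay against yeast RNA polymerase II. Activity was reported as percentage inhibition at 100 μM compound.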

[4] = Inhibition of chymotrypsin at 100 uM; summary of the method: as §2
[5] = system: Staphylococcus aureus; assay: Antibacterial activity against Staphylococcus aureus SH1000 expressing rsbU gene; assay type: functional
Summary of the method: (§3)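 MICs by standard susceptibility testing per British Society for Antimicrobial Chemotherapy guidelines, run in triplicate. For the PMBN lines, tests were repeated with polymyxin B nonapeptide added as an outer-membrane permeabilizer.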

[6] = system: Bacillus subtilis; assay: Antibacterial activity against Bacillus subtilis 1S34; assay type: functional; summary of the method: as §3
[7] = system: Escherichia coli; assay: Antibacterial activity against Escherichia coli 1411 expressing lacI3, lacZ118, proB, trp, nalA, rpsL; assay type: functional; summary of the method: as §3
[8] = system: Escherichia coli; assay: Antibacterial activity against kanamycin-resistant,acrAB::Tn903 deficient Escherichia coli SM1411 expressing lacI3, lacZ118, proB, trp, nalA, rpsL; assay type: functional
[9] = system: Staphylococcus aureus; assay: Antibacterial activity against Staphylococcus aureus SH1000 expressing rsbU gene in the presence of polymyxin B nonapeptide; assay type: functional; summary of the method: as §3
[10] = system: Bacillus subtilis; assay: Antibacterial activity against Bacillus subtilis 1S34 in the presence of polymyxin B nonapeptide; assay type: functional; summary of the method: as §3
[11] = system: Escherichia coli; assay: Antibacterial activity against Escherichia coli 1411 expressing lacI3, lacZ118, proB, trp, nalA, rpsL in the presence of polymyxin B nonapeptide; assay type: functional; summary of the method: as §3
[12] = system: Escherichia coli; assay: Antibacterial activity against kanamycin-resistant,acrAB::Tn903 deficient Escherichia coli SM1411 expressing lacI3, lacZ118, proB, trp, nalA, rpsL in the presence of polymyxin B nonapeptide; assay type: functional
[13] = system: Staphylococcus aureus; assay: Antibacterial activity against Staphylococcus aureus; assay type: functional
[14] = Inhibition of DNA dependent RNA polymerase
[15] = system: Escherichia coli; assay: Inhibition of Escherichia coli DNA dependent RNA polymerase at 100 uM after 2 hrs by SYBR Green-based spectrophotometric analysis; summary of the method: as §1
[16] = Inhibition of Escherichia coli DNA dependent RNA polymerase assessed as inhibition of [14C]UTP incorporation after 15 mins by liquid scintillation counting

Structure (SMILES)	IC50 [1] [µM]	inhibition [2] [%]	inhibition [3] [%]	inhibition [4] [%]	MIC [5] [µg/mL]	MIC [6] [µg/mL]	MIC [7] [µg/mL]	MIC [8] [µg/mL]	MIC [9] [µg/mL]	MIC [10] [µg/mL]	MIC [11] [µg/mL]	MIC [12] [µg/mL]	MIC [13] [µg/mL]	IC50 [14] [µM]	inhibition [15] [%]	IC50 [16] [µM]
N#Cc1ccc(C(=O)Nc2ccc(-n3cncn3)nc2)cc1	9.9	0	12	0	> 256	> 256	> 256	> 256	> 256	> 256	> 256	> 256	–	–	–	–
NS(=O)(=O)c1ccc(C(=O)Nc2ccc(-n3ccnc3)nc2)cc1	18.9	0.5	14.7	0	> 256	> 256	> 256	> 256	> 256	> 256	> 256	> 256	–	–	–	–
CCCC/C(C)=C/C=C(\C)C(=O)c1c(O)cc(CCC/C=C/NC(=O)OC)oc1=O [DESMETHYL MYXOPYRONIN B]	–	–	–	–	> 256	> 256	> 256	> 256	> 256	> 256	> 256	> 256	4 (≈ 9.58 µM)	0.34	–	–
O=C(O)c1ccc(C(=O)Nc2ccc(-n3ccnc3)nc2)cc1	–	–	–	–	> 256	> 256	> 256	> 256	> 256	> 256	> 256	> 256	–	–	0	–
NS(=O)(=O)c1ccc(C(=O)Nc2ccc(-c3ccco3)nc2)cc1	–	–	–	–	> 256	> 256	> 256	> 256	> 256	> 256	> 256	> 256	–	–	12.9	–
CCCC/C(C)=C/C=C(\C)C(=O)c1c(O)cc([C@H](C)CC/C=C/NC(=O)OC)oc1=O [MYXOPYRONIN B]	46.5	–	–	–	> 256	> 256	> 256	> 256	> 256	> 256	> 256	> 256	1 (≈ 2.32 µM)	–	–	0.92
CS(=O)(=O)c1ccc(C(=O)Nc2ccc(-n3cncn3)nc2)cc1	–	–	–	–	> 256	> 256	> 256	> 256	> 256	> 256	> 256	> 256	–	–	0	–
O=C(Nc1ccc(-n2cncn2)nc1)c1ccccc1	–	–	–	–	> 256	> 256	> 256	> 256	> 256	> 256	> 256	> 256	–	–	0	–
NS(=O)(=O)c1ccc(C(=O)Nc2cnc3ccccc3c2)cc1	–	–	–	–	> 256	> 256	> 256	> 256	> 256	> 256	> 256	> 256	–	–	0	–
N#Cc1ccc(C(=O)Nc2cnc3ccccc3c2)cc1	–	–	–	–	> 256	> 256	> 256	> 256	> 256	> 256	> 256	> 256	–	–	0	–
NS(=O)(=O)c1ccc(C(=O)Nc2ccc(N3CCOCC3)nc2)cc1	–	–	–	–	> 256	> 256	> 256	> 256	> 256	> 256	> 256	> 256	–	–	0	–
NS(=O)(=O)c1ccc(C(=O)Nc2ccc(-n3cncn3)nc2)cc1	13.7	1.4	9.3	0.6	> 256	> 256	> 256	> 256	> 256	> 256	> 256	> 256	–	–	–	–
NS(=O)(=O)c1ccc(C(=O)Nc2ccc(N3CCCC3)nc2)cc1	–	–	–	–	> 256	> 256	> 256	> 256	> 256	> 256	> 256	> 256	–	–	17.9	–
COC(=O)c1ccc(C(=O)Nc2ccc(-n3ccnc3)nc2)cc1	–	–	–	–	> 256	> 256	> 256	> 256	> 256	> 256	> 256	> 256	–	–	0	–
NC(=O)c1ccc(C(=O)Nc2ccc(-n3cncn3)nc2)cc1	9.9	0	5.2	1.5	> 256	> 256	> 256	> 256	> 256	> 256	> 256	> 256	–	–	–	–
NS(=O)(=O)c1ccc(C(=O)Nc2ccc(-c3ccccc3)nc2)cc1	–	–	–	–	> 256	> 256	> 256	> 256	> 256	> 256	> 256	> 256	–	–	32.9	–
O=C(Nc1ccc(-n2cncn2)nc1)c1ccc(C(F)(F)F)cc1	–	–	–	–	> 256	> 256	> 256	> 256	> 256	> 256	> 256	> 256	–	–	5.9	–
NS(=O)(=O)c1ccc(C(=O)Nc2ccc(OCc3ccccn3)nc2)cc1	151	–	–	–	> 256	> 256	> 256	> 256	> 256	> 256	> 256	> 256	–	–	–	–
N#Cc1ccc(C(=O)Nc2ccc(-c3ccccc3)nc2)cc1	–	–	–	–	> 256	> 256	> 256	> 256	> 256	> 256	> 256	> 256	–	–	10.9	–
NC(=O)c1ccc(C(=O)Nc2ccc(-n3ccnc3)nc2)cc1	11.9	0	10.5	0.1	> 256	> 256	> 256	> 256	> 256	> 256	> 256	> 256	–	–	–	–
NS(=O)(=O)c1ccc(NC(=O)c2ccc(-n3cncn3)nc2)cc1	–	–	–	–	> 256	> 256	> 256	> 256	> 256	> 256	> 256	> 256	–	–	0	–
N#Cc1ccc(C(=O)Nc2ccc(-n3ccnc3)nc2)cc1	7.2	0.6	17.6	1.8	> 256	> 256	> 256	> 256	> 256	> 256	> 256	> 256	–	–	–	–
NS(=O)(=O)c1ccc(C(=O)Nc2cccnc2)cc1	–	–	–	–	> 256	> 256	> 256	> 256	> 256	> 256	> 256	> 256	–	–	0	–
